In ChEMBL document CHEMBL2177069, “Novel peptidomimetic compounds containing redox active chalcogens and quinones as potential anticancer agents” (Eur J Med Chem, 2012):

How the values were obtained:
SF-268 = test: Cytotoxicity against human SF268 cells; format: functional; conditions: for TGI: read-out: pTGI (converted)
M14 = test: Cytotoxicity against human M14 cells; format: functional; conditions: for TGI: read-out: pTGI (converted)
OVCAR-8 = test: Cytotoxicity against human OVCAR8 cells; format: functional; conditions: for TGI: read-out: pTGI (converted)
RPMI-8226 = test: Cytotoxicity against human RPMI8226 cells; format: functional; conditions: for TGI: read-out: pTGI (converted)
HL-60 = test: Cytotoxicity against human HL60 cells; format: functional; conditions: for TGI: read-out: pTGI (converted)
OVCAR-4 = test: Cytotoxicity against human OVCAR4 cells; format: functional; conditions: for TGI: read-out: pTGI (converted)
HOP-62 = test: Cytotoxicity against human HOP62 cells; format: functional; conditions: for TGI: read-out: pTGI (converted)
PC-3 = test: Cytotoxicity against human PC3 cells; format: functional; conditions: for TGI: read-out: pTGI (converted)
Saccharomyces cerevisiae [1] = test: Growth inhibition of UFD2-deficient Saccharomyces cerevisiae YDL190C mutant at 20 ug/disc after 24 to 48 hrs by agar diffusion assay; format: functional; conditions: read-out: DIZ
Method in brief: (§1)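 S. cerevisiae deletion mutants or wild type grown on YPD, seeded into liquid agar medium at an optical density of 0.1. 6 mm paper discs soaked with methanolic compound solution were placed on the plates and incubated at 30 °C. Growth was checked after 1 and 2 days, and the inhibition zone diameter was recorded in mm.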

MDA-MB-468 = test: Cytotoxicity against human MDA-MB-468 cells; format: functional; conditions: for TGI: read-out: pTGI (converted)
Saccharomyces cerevisiae [2] = test: Growth inhibition of SOD2-deficient Saccharomyces cerevisiae YHR008C mutant at 20 ug/disc 24 to 48 hrs by agar diffusion assay; format: functional; conditions: read-out: DIZ; method in brief: as §1
U-251 = test: Cytotoxicity against human U251 cells; format: functional; conditions: for TGI: read-out: pTGI (converted)
[3] = Cytotoxicity against human PHF cells after 24 hrs by MTT assay; format: cell-based
Method in brief: (§2)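 MTT assay. Cells were seeded at 50,000 cells/mL in medium with 10% fetal calf serum and grown for two days at 37 °C, 10% CO2. Serial dilutions of compound were then added for 24 h. MTT was added (final 0.5 mg/mL) for 2 h, and the formazan was pelleted, washed, dissolved in isopropanol with 0.4% HCl and read at 590 nm. IC50 is the concentration giving 50% of untreated-control absorbance, taken from dose-response curves; mean of two parallel experiments.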

A-431 = test: Cytotoxicity against human A431 cells after 24 hrs by MTT assay; format: functional, cell-based; conditions: A-431, 24 h; method in brief: as §2
NCI/ADR-RES = test: Cytotoxicity against human NCI/ADR-RES cells; format: functional; conditions: for TGI: read-out: pTGI (converted)
EKVX = test: Cytotoxicity against human EKVX cells; format: functional; conditions: for TGI: read-out: pTGI (converted)
MOLT-4 = test: Cytotoxicity against human MOLT4 cells; format: functional; conditions: for TGI: read-out: pTGI (converted)
Saccharomyces cerevisiae [4] = test: Growth inhibition of GTT2-deficient Saccharomyces cerevisiae YLL060C mutant at 20 ug/disc after 24 to 48 hrs by agar diffusion assay; format: functional; conditions: read-out: DIZ; method in brief: as §1
Malme-3M = test: Cytotoxicity against human MALME-3M cells; format: functional; conditions: for TGI: read-out: pTGI (converted)
UO-31 = test: Cytotoxicity against human UO31 cells; format: functional; conditions: for TGI: read-out: pTGI (converted)
SF-295 = test: Cytotoxicity against human SF295 cells; format: functional; conditions: for TGI: read-out: pTGI (converted)
MCF7 = test: Cytotoxicity against human MCF7 cells after 24 hrs by MTT assay; format: functional, cell-based; conditions: MCF7, 24 h; method in brief: as §2
SK-MEL-28 = test: Cytotoxicity against human SK-MEL-28 cells; format: functional; conditions: for TGI: read-out: pTGI (converted)
MDA-MB-435 = test: Cytotoxicity against human MDA-MB-435 cells; format: functional; conditions: for TGI: read-out: pTGI (converted)
A549 = test: Cytotoxicity against human A549 cells; format: functional; conditions: for TGI: read-out: pTGI (converted)
ACHN = test: Cytotoxicity against human ACHN cells; format: functional; conditions: for TGI: read-out: pTGI (converted)
NCI-H226 = test: Cytotoxicity against human NCI-H226 cells; format: functional; conditions: for CC50: read-out: pLC50 (the source's name) (converted); for TGI: read-out: pTGI (converted)
OVCAR-5 = test: Cytotoxicity against human OVCAR5 cells; format: functional; conditions: for TGI: read-out: pTGI (converted)
SNB-75 = test: Cytotoxicity against human SNB75 cells; format: functional; conditions: for TGI: read-out: pTGI (converted)
HCT-15 = test: Cytotoxicity against human HCT15 cells; format: functional; conditions: for TGI: read-out: pTGI (converted)
LOX IMVI = test: Cytotoxicity against human LOXIMVI cells; format: functional; conditions: for TGI: read-out: pTGI (converted)
RXF 393 = test: Cytotoxicity against human RXF393 cells; format: functional

CC1=C([Se]CC(OC(=O)[C@@H](CSSC(C)(C)C)NC(=O)C(C)(C)C)C(=O)NCCCCCC(=O)OCc2ccccc2)C(=O)c2ccccc2C1=O (some centres undefined)
GI50 (SF-268): 1.91 µM | LC50 (SF-268): 6.46 µM | TGI (SF-268): 3.55 µM | GI50 (M14): 2.04 µM | LC50 (M14): 7.94 µM | TGI (M14): 4.07 µM | GI50 (OVCAR-8): 2 µM | LC50 (OVCAR-8): 7.08 µM | TGI (OVCAR-8): 3.8 µM | GI50 (RPMI-8226): 2.34 µM | LC50 (RPMI-8226): > 100 µM | TGI (RPMI-8226): 6.76 µM | GI50 (HL-60): 2.51 µM | LC50 (HL-60): > 100 µM | TGI (HL-60): 6.03 µM | GI50 (OVCAR-4): 1.58 µM | LC50 (OVCAR-4): 5.62 µM | TGI (OVCAR-4): 2.95 µM | GI50 (HOP-62): 1.02 µM | LC50 (HOP-62): 9.12 µM | TGI (HOP-62): 3.02 µM | GI50 (PC-3): 1.51 µM | LC50 (PC-3): 8.71 µM | TGI (PC-3): 3.63 µM | zone of inhibition at 20 µg/disc (Saccharomyces cerevisiae [1]): 0 mm | GI50 (MDA-MB-468): 2.19 µM | LC50 (MDA-MB-468): 8.51 µM | TGI (MDA-MB-468): 4.37 µM | zone of inhibition at 20 µg/disc (Saccharomyces cerevisiae [2]): 0 mm | GI50 (U-251): 1.26 µM | LC50 (U-251): 6.31 µM | TGI (U-251): 2.82 µM | IC50 [3]: 4 µM | IC50 (A-431): 4 µM | GI50 (NCI/ADR-RES): 3.39 µM | CC50 (NCI/ADR-RES; read-out: pLC50 (the source's name) (converted)): > 100 µM | TGI (NCI/ADR-RES): 11.5 µM | GI50 (EKVX): 2.24 µM | LC50 (EKVX): > 100 µM | TGI (EKVX): 5.37 µM | GI50 (MOLT-4): 3.24 µM | LC50 (MOLT-4): > 100 µM | TGI (MOLT-4): 9.55 µM | zone of inhibition at 20 µg/disc (Saccharomyces cerevisiae [4]): 12 mm | GI50 (Malme-3M): 2.51 µM | LC50 (Malme-3M): 13.5 µM | TGI (Malme-3M): 5.13 µM | GI50 (UO-31): 1.48 µM | LC50 (UO-31): 6.76 µM | TGI (UO-31): 3.16 µM | GI50 (SF-295): 0.316 µM | LC50 (SF-295): > 100 µM | TGI (SF-295): 1.95 µM | IC50 (MCF7): 8 µM | GI50 (SK-MEL-28): 1.91 µM | LC50 (SK-MEL-28): 6.46 µM | TGI (SK-MEL-28): 3.55 µM | GI50 (MDA-MB-435): 2.29 µM | LC50 (MDA-MB-435): 25.1 µM | TGI (MDA-MB-435): 5.5 µM | GI50 (A549): 2.09 µM | LC50 (A549): > 100 µM | TGI (A549): 5.37 µM | GI50 (ACHN): 2.14 µM | LC50 (ACHN): 14.5 µM | TGI (ACHN): 4.9 µM | GI50 (NCI-H226): 2.34 µM | CC50 (NCI-H226): 9.12 µM | TGI (NCI-H226): 4.68 µM | GI50 (OVCAR-5): 2.57 µM | LC50 (OVCAR-5): 17.4 µM | TGI (OVCAR-5): 5.5 µM | GI50 (SNB-75): 1.38 µM | LC50 (SNB-75): 5.13 µM | TGI (SNB-75): 2.69 µM | GI50 (HCT-15): 3.24 µM | LC50 (HCT-15): 66.1 µM | TGI (HCT-15): 12.9 µM | GI50 (LOX IMVI): 2.57 µM | LC50 (LOX IMVI): 42.7 µM | TGI (LOX IMVI): 7.59 µM

CC1=C([Se]CC(OC(=O)[C@@H](CO)NC(=O)OC(C)(C)C)C(=O)NCCCCCC(=O)OCc2ccccc2)C(=O)c2ccccc2C1=O (some centres undefined)
GI50 (SF-268): 1.86 µM | LC50 (SF-268): 5.75 µM | TGI (SF-268): 3.24 µM | GI50 (M14): 1.78 µM | LC50 (M14): 6.03 µM | TGI (M14): 3.31 µM | GI50 (OVCAR-8): 1.82 µM | LC50 (OVCAR-8): 6.17 µM | TGI (OVCAR-8): 3.39 µM | GI50 (RPMI-8226): 2.19 µM | LC50 (RPMI-8226): > 100 µM | TGI (RPMI-8226): 5.89 µM | GI50 (HL-60): 2.04 µM | LC50 (HL-60): > 100 µM | TGI (HL-60): 4.79 µM | GI50 (OVCAR-4): 1.55 µM | LC50 (OVCAR-4): 5.37 µM | TGI (OVCAR-4): 2.88 µM | GI50 (HOP-62): 0.417 µM | LC50 (HOP-62): 4.79 µM | TGI (HOP-62): 1.74 µM | GI50 (PC-3): 1.23 µM | LC50 (PC-3): 5.37 µM | TGI (PC-3): 2.57 µM | zone of inhibition at 20 µg/disc (Saccharomyces cerevisiae [1]): 0 mm | GI50 (MDA-MB-468): 1.48 µM | LC50 (MDA-MB-468): 6.76 µM | TGI (MDA-MB-468): 3.16 µM | zone of inhibition at 20 µg/disc (Saccharomyces cerevisiae [2]): 11 mm | GI50 (U-251): 0.933 µM | LC50 (U-251): 4.9 µM | TGI (U-251): 2.19 µM | IC50 [3]: 27 µM | IC50 (A-431): 4 µM | GI50 (NCI/ADR-RES): 2.04 µM | TGI (NCI/ADR-RES): 3.89 µM | GI50 (EKVX): 1.82 µM | LC50 (EKVX): 8.32 µM | TGI (EKVX): 3.89 µM | GI50 (MOLT-4): 1.38 µM | LC50 (MOLT-4): > 100 µM | TGI (MOLT-4): 4.9 µM | zone of inhibition at 20 µg/disc (Saccharomyces cerevisiae [4]): 12 mm | GI50 (Malme-3M): 2.09 µM | LC50 (Malme-3M): 7.08 µM | TGI (Malme-3M): 3.8 µM | GI50 (UO-31): 1.55 µM | LC50 (UO-31): 5.89 µM | TGI (UO-31): 3.02 µM | GI50 (SF-295): 0.324 µM | LC50 (SF-295): 30.9 µM | TGI (SF-295): 1.51 µM | IC50 (MCF7): 5 µM | GI50 (SK-MEL-28): 1.78 µM | LC50 (SK-MEL-28): 5.75 µM | TGI (SK-MEL-28): 3.24 µM | GI50 (MDA-MB-435): 1.78 µM | LC50 (MDA-MB-435): 6.76 µM | TGI (MDA-MB-435): 3.47 µM | GI50 (RXF 393): 2.69 µM | LC50 (RXF 393): 6.46 µM | TGI (RXF 393; read-out: pTGI (converted)): 4.17 µM | GI50 (A549): 1.38 µM | LC50 (A549): 6.92 µM | TGI (A549): 3.09 µM | GI50 (ACHN): 1.66 µM | LC50 (ACHN): 5.75 µM | TGI (ACHN): 3.09 µM | GI50 (NCI-H226): 2.24 µM | CC50 (NCI-H226): 8.71 µM | TGI (NCI-H226): 4.37 µM | GI50 (OVCAR-5): 2.09 µM | LC50 (OVCAR-5): 6.31 µM | TGI (OVCAR-5): 3.63 µM | GI50 (SNB-75): 1.29 µM | LC50 (SNB-75): 5.01 µM | TGI (SNB-75): 2.57 µM | GI50 (HCT-15): 1.95 µM | LC50 (HCT-15): 7.41 µM | TGI (HCT-15): 3.8 µM | GI50 (LOX IMVI): 1.86 µM | LC50 (LOX IMVI): 7.41 µM | TGI (LOX IMVI): 3.72 µM
